From ChEMBL document CHEMBL4364311, “Variations on a scaffold - Novel GABAA receptor modulators” (Eur J Med Chem, 2019)
Calls of active or inactive are those of the source. The rule behind the calls is not given here.

What was measured:
[1] = biological target: T1, Gamma-aminobutyric acid receptor subunit alpha-1/beta-3 (Rattus norvegicus) (UniProt P62813+P63079); test: (§1) Positive allosteric modulator activity at rat alpha1beta3 GABA-A receptor expressed in Xenopus laevis oocytes assessed as increase in GABA-induced chloride current at 30 uM co-applied with GABA at concentration of EC3-5 at -60 mV holding potential by two-microelectrode voltage clamp method relative to control; format: cell-based
Summary of the method: (§2)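 α1 and β3 RNA mixed 1:1 (final 56 ng/μl); collagenase-defolliculated stage 5–6 Xenopus oocytes injected with 2.8 ng mRNA, kept 2–3 days at 18 °C. Two-electrode clamp at −60 mV, room temperature, electrodes 1–3 MΩ with 2 M KCl, NDE perfusion 6 mL/min. GABA titrated to 3–5% of maximal current, co-applied with compound (0.1% DMSO final) until peak response.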

[2] = Solubility of the compound in MeOH; format: physicochemical
[3] = Solubility of the compound at 30 uM in NDE medium containing 0.1% DMSO; format: physicochemical
[4] = Solubility of the compound in DMSO; format: physicochemical
[5] = biological target: T1, Gamma-aminobutyric acid receptor subunit alpha-1/beta-3 (Rattus norvegicus); test: as §1, with “10” for “30”; format: cell-based; summary of the method: as §2
[6] = biological target: T1, Gamma-aminobutyric acid receptor subunit alpha-1/beta-3 (Rattus norvegicus); test: as §1, with “current at 1 to 30 uM” for “current at 30 uM”; format: cell-based; summary of the method: as §2

| Structure (SMILES) | Activity [1] | solubility [2] | solubility [3] | Efficacy [1] | solubility [4] | Efficacy [5] | Activity [6] |
| --- | --- | --- | --- | --- | --- | --- | --- |
| CCOC(=O)c1[nH]c2ccccc2c1/N=N/c1ccc(OC)cc1 | inactive | – | – | – | – | – | – |
| COc1ccc(/N=N/c2c(C(=O)O)[nH]c3ccccc23)cc1 | – | Soluble | Soluble | 200% | Soluble | – | – |
| Cc1ccc(/N=N/c2c(C(=O)O)[nH]c3ccc(Cl)cc23)cc1 | – | Soluble | Soluble | 1800% | Soluble | 707% | Active |
| COc1ccc2[nH]c(C(=O)O)c(/N=N/c3ccc(C)cc3)c2c1 | – | Soluble | Soluble | 400% | Soluble | 167% | Active |
| CCOC(=O)c1[nH]c2ccc(Cl)cc2c1/N=N/c1ccc(OC)cc1 | inactive | – | – | – | – | – | – |
| COc1ccc2[nH]c(C(=O)O)c(/N=N/c3ccc(Br)cc3)c2c1 | – | Soluble | Soluble | 830% | Soluble | – | Active |
| O=C(O)c1[nH]c2ccc(Cl)cc2c1/N=N/c1ccc(Br)cc1 | – | Soluble | Soluble | 3000% | Soluble | – | Active |
| COc1ccc(/N=N/c2c(C(=O)O)[nH]c3ccc(OC)cc23)cc1 | – | Soluble | Soluble | 300% | Soluble | 196% | – |

Second part, the molecule after the results:

| Activity [1] | solubility [2] | solubility [3] | Efficacy [1] | solubility [4] | Efficacy [5] | Activity [6] | Structure (SMILES) |
| --- | --- | --- | --- | --- | --- | --- | --- |
| – | Soluble | Soluble | 2000% | Soluble | 919% | Active | COc1ccc(/N=N/c2c(C(=O)O)[nH]c3ccc(Cl)cc23)cc1 |
| – | – | – | – | – | 372% | – | Cc1ccc(-n2nc3c4cc(Cl)ccc4[nH]cc-3c2=O)cc1 |
| – | – | – | – | – | 1120% | – | COc1ccc(-n2nc3c4cc(OC)ccc4[nH]cc-3c2=O)cc1 |
| – | – | – | – | – | 1060% | – | COc1ccc(-n2nc3c4cc(Cl)ccc4[nH]cc-3c2=O)cc1 |
| – | – | – | – | – | 719% | – | COc1ccc2[nH]cc3c(=O)n(-c4ccc(C)cc4)nc-3c2c1 |
